Screening data (PubChem BioAssay)
This is a sample that favours compounds with a hit; in the whole collection about 2.3% have one here.
TRPC4 inh = blocks the mouse TRPC4 cation channel. B-score at 10 µM. AID 2247. actives 0.39% (n = 300,000). HEK293 TRPC4beta/mu-opioid, DAMGO-evoked Fluo4 calcium flux; hits give low values. Q9QUQ5;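 active = B-score over 3 SD under the library average, no early fluorescence shift, positive overall ratio signal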
Target sequence (Q9QUQ5 whole entry, looked up): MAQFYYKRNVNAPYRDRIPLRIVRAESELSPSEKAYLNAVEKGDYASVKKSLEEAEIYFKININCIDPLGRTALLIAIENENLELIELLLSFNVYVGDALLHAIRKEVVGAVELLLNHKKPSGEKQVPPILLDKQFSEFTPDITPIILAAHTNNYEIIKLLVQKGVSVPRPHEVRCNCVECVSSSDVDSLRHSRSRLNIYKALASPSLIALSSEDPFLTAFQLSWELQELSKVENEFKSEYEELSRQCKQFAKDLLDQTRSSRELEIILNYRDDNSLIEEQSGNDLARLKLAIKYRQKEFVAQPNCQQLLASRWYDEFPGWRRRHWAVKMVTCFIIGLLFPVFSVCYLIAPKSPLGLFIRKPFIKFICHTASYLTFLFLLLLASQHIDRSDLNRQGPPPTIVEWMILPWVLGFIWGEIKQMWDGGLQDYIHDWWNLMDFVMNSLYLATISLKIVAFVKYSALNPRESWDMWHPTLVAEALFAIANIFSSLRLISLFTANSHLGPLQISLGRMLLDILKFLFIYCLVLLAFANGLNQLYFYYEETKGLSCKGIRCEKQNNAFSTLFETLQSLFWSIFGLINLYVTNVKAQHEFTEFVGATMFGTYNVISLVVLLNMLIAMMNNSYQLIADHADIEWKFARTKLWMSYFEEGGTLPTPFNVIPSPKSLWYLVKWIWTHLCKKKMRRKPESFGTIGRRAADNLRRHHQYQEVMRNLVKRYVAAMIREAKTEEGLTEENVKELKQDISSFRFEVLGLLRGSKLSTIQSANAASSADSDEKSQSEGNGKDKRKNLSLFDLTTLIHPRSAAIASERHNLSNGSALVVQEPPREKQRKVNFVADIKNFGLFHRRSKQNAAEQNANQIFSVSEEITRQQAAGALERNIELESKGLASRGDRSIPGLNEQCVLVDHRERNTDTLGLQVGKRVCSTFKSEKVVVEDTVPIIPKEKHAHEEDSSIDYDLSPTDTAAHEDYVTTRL
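Assay system: HEK293 cells with stable TRPC4beta plus mu-opioid receptor expression. Dosing: single dose. Measured by: Fluo4 Ca2+ flux fluorescence. Also added: DAMGO in two steps, submaximal then maximal. Read-out: B score from integrated Fluo4 fluorescence ratio.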
TRPC4 agonist = opens the mouse TRPC4 cation channel; HEK293 TRPC4beta/mu-opioid, Fluo4 calcium fluorescence; hits give high values; B-score at 10 µM; actives 0.49% (n = 310,000);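 active = B-score above 5 SD of library B-scores, and initial fluorescence ratio not above library mean plus 5 SD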;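 note: positive B-score marks a calcium rise read as TRPC4 activation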
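System – HEK293 cells stably co-expressing mouse TRPC4beta and mu-opioid receptor · Signal – Fluo4 calcium-sensitive dye fluorescence, kinetic, 1 Hz baseline · Benchmarks – buffer (low) and maximal DAMGO (high) · Read-out – B score of integrated fluorescence ratio per well · Incubation – dye loading 45 min room temperature, 110 s kinetic read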
TRPC4 PAM = TRPC4 (mouse) allosteric potentiation | HEK293 TRPC4beta/mu-opioid, DAMGO EC20, Fluo-4 Ca2+ flux; hits give high values | B-score at 10 µM | actives 0.42% (n = 310,000) | AID 2227;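 active = B-score of calcium response area above 5 SD of library B-scores, with initial fluorescence ratio within 5 SD of library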;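 note: B-score of integrated fluorescence ratio over time as area under calcium response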
TRPC6 inhibitor = inhibitors of mouse TRPC6 channel; Q61143; HEK293-TRPC6, membrane potential dye, ACh-evoked depolarization; hits give low values; B-score at 10 µM; actives 1.1% (n = 310,000);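 active = B-score under library mean minus 3 SD, initial fluorescence not abnormally high, positive integrated signal ratio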;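 note: B-score derived from integrated fluorescence ratio over the kinetic read; more negative B-score means stronger inhibition of depolarization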
TRPC6 act = mouse TRPC6 channel activation; Q61143; AID 2550; HEK293-TRPC6 membrane potential dye fluorescence; hits give high values; B-score at 10 µM; actives 0.13% (n = 310,000);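 active = B-score of the integrated fluorescence ratio above library mean plus 3 SD, and starting fluorescence ratio within library mean plus 5 SD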;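 note: higher score means more depolarization so channel activation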
The depositor's hits bear a star; i = inactive.

SMILES	TRPC4 inh	TRPC4 agonist	TRPC4 PAM	TRPC6 inhibitor	TRPC6 act
COC(=O)c1ccc(N2CCN(C)CC2)c(NC(=O)COc2ccccc2)c1	i	120*	i	i	i
COC(=O)[C@@H]1C[C@H]1[C@@H](NC(=O)c1cc(C)on1)c1ccccc1	i	i	i	i	i
COc1cc(OC)cc(C(=O)Nc2cccc(NC(=O)c3ccccc3)c2)c1	i	i	i	i	i
CCc1ccc(NC(=O)N(CCN(C)C)C(C)c2cccnc2)cc1 (stereo not given)	i	72*	i	i	i
CCCOP(=O)(c1ccc(N(C)C)cc1)C(O)c1ccc(Cl)cc1Cl (stereo not given)	i	i	10*	i	i
CN(CCCC(=O)NCCc1ccccc1)S(=O)(=O)c1ccc([N+](=O)[O-])cc1	i	i	i	i	i
CC(C(=O)NC1CCCCCC1)c1ccc([N+](=O)[O-])cc1 (stereo not given)	i	i	i	i	i
Cc1ccc2nc(NCc3ccccc3)c(C=NCc3ccccc3)c(=O)n2c1	i	i	i	i	i
Cn1cccc1-c1nc2ccccc2n1Cc1ccccc1	-5*	i	i	i	i
CCc1cc2c(COC(=O)c3cccc(NS(C)(=O)=O)c3)cc(=O)oc2cc1O	i	i	i	i	i
O=C(NCCc1ccco1)c1cc(COc2cccc(C(F)(F)F)c2)on1	i	i	i	i	i
CCS(=O)(=O)N1CCC(c2nc3ccccc3[nH]2)CC1	i	i	i	i	i
COc1c(S(=O)(=O)NCCCn2ccnc2)ccc(Cl)c1Cl	i	i	i	i	i
COc1cc(CN2CCCC(C(=O)c3ccccc3SC)C2)cc(OC)c1 (stereo not given)	-6*	i	i	i	i
COC(=O)c1cccc(NC(=O)Nc2ccccc2OC)c1	i	i	i	i	i
CC1=C(C(=O)OC(C)C)C(c2cn(-c3ccccc3)nc2-c2cccs2)NC(=O)N1 (stereo not given)	i	i	13*	i	i
O=[N+]([O-])c1ccc(N2CCOCC2)nc1	i	i	i	i	i
CCn1c(C)nc2cc(C(=O)N/N=C/c3ccc(O)c(O)c3O)ccc21	i	i	14*	i	i
Cc1cc(C(=O)N/N=C\c2cc(C(C)(C)C)ccc2O)n[nH]1	-6*	i	i	i	i
CC(C)c1ccc(OCc2ccc(C(=O)N3CCCC3)o2)cc1	i	i	42*	i	i
COc1cccc(CNC(=O)C2CCN(Cc3cnn(-c4ccccc4)c3-n3cccc3)CC2)c1	i	44*	i	i	i
CN1CCN(c2nc(-c3ccccc3)c3cc(Cl)ccc3n2)CC1	i	i	i	i	i
O=S(=O)(Nc1ccc(S(=O)(=O)Nc2ccccc2)cc1)c1ccccc1	i	i	11*	i	i
Cc1csc2c(N3CCN(C(=O)Nc4ccccc4)CC3)ncnc12	i	185*	i	i	i
CCOc1cccc2sc(N(CCCN(C)C)C(=O)c3ccc(S(=O)(=O)N(CC)Cc4ccccc4)cc3)nc12	i	i	i	i	i
SMILES	TRPC4 inh	TRPC4 agonist	TRPC4 PAM	TRPC6 inhibitor	TRPC6 act
S=C(N/N=C/c1cccc2ccccc12)Nc1cccc(Cl)c1	i	i	i	i	i
CCN(CC(=O)Nc1c(F)cccc1F)C(=O)CCC(=O)c1ccc(C)cc1	i	i	i	i	i
O=C(c1ccc(COc2ccccc2Br)cc1)N1CCCCC1	i	i	10*	i	i
N=c1c(C(=O)NCCc2ccccc2)cc2c(=O)n3ccccc3nc2n1Cc1ccco1	i	i	i	i	i
Cn1c(=O)c2c(nc(CN3CCN(C(c4ccccc4)c4ccccc4)CC3)n2CCCO)n(C)c1=O	i	i	13*	i	i
CNC(=S)N/N=C(\C)c1ccccc1	i	i	i	i	i
Cc1ccc(C2=Nc3ccc(Br)cc3C(c3ccncc3)=NN2)cc1	i	i	i	i	i
CN(C)CCNC(=O)c1cc(Sc2ccc(F)cc2)nc2ccccc12	i	i	31*	i	i
CN1c2cccc3cccc(c23)N(C)C1(C)C	i	i	i	i	i
CC(NS(=O)(=O)c1ccc2c(c1)c(=O)n(C)c(=O)n2C)C(=O)NC1CCCCC1 (stereo not given)	i	i	i	i	i
O=C(NCc1ccccn1)C(F)(F)C(F)(F)C(=O)NCc1ccccn1	i	i	i	i	i
C/C(=N\NC(=O)c1cccc(S(=O)(=O)N2CCCC2)c1)c1ccc(F)cc1	i	i	i	i	i
Cc1ccc(CN(C(=O)Cc2cccs2)C(C(=O)NC2CCCC2)c2ccncc2)cc1 (stereo not given)	i	i	i	i	i
COCCNC(=S)Nc1ccc2nc(N3CCOCC3)cc(C)c2c1	i	i	i	i	i
CCOC(=O)c1c(NCCN(C)C)c2ccccc2[nH]c1=O	i	i	i	i	i
CC(C)(C)[C@]1(O)CCN2C[C@H]3c4ccccc4CCc4cccc(c43)[C@@H]2C1	i	61*	i	i	i
COc1ccccc1NS(=O)(=O)c1cccc(C(=O)NC2CCN(Cc3ccccc3)CC2)c1	-8*	52*	i	i	i
COc1cc(-c2noc(C)c2-c2ccc(N(C)C)nc2)cc(OC)c1OC	i	66*	i	i	i
COc1cccc(OCc2cc(C(=O)N3CCN(C)C(c4ccccc4)C3)no2)c1 (stereo not given)	i	i	15*	i	i
CCOC(=O)[C@@H]1CCNC[C@@H]1c1ccccc1	i	190*	i	i	i
Cc1[nH]c2c(ccc3ccccc32)c1C1C(CCN)C1(C)C (stereo not given)	i	70*	i	i	i
Cc1ccc(C)c(OCCCCCn2ccnc2)c1	i	169*	i	i	i
CC(=O)OC(c1nc2ccccc2c(=O)n1C1CC2(OC1=O)c1ccccc1N1C(=O)C(C)(C)N(O)C12)C(C)C (stereo not given)	i	83*	i	i	i
C/C(CC(=O)NC(C)(C)C)=N\NC(=O)COc1ccc(C)cc1Br	i	i	11*	i	i
CCCN(CCC)CCCNC(=O)c1cc2cc3ccc(Cl)cc3nc2o1	i	53*	i	i	i
CN1CCN(CC(=O)N2c3ccccc3Sc3ccccc32)CC1	i	i	i	i	i
